Measured values reported in ChEMBL document CHEMBL3585321, “Synthesis and antimicrobial activity of chloramphenicol-polyamine conjugates” (Bioorg Med Chem, 2015).
Active and inactive are the calls of the source. No cut-off for these calls is given here.

Assays:
[1] = system: Escherichia coli; assay: Antibacterial activity against Escherichia coli lacking chromosomal rrn alleles and containing pKK35 plasmids possessing 23S rRNA A2503C mutant assessed as inhibition of bacterial growth; format: functional, organism-based
[2] = system: Escherichia coli; assay: Antibacterial activity against Escherichia coli BL21(DE3) expressing delta-tolC gene assessed as inhibition of bacterial growth; format: functional, organism-based
In short: (§1)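 IC50 from bacterial cultures grown in LB medium without drug or with drug across a range of concentrations, reported in μM. Three independent experiments, each with two replicates, given as mean±SD.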

[3] = system: Escherichia coli; assay: Antibacterial activity against wild type Escherichia coli K-12 assessed as inhibition of bacterial growth; format: functional, organism-based
[4] = system: Staphylococcus aureus; assay: Antibacterial activity against methicillin-resistant Staphylococcus aureus GRE2372 assessed as inhibition of bacterial growth; format: functional, organism-based
[5] = system: Escherichia coli; assay: Antibacterial activity against Escherichia coli lacking chromosomal rrn alleles and containing pKK35 plasmids possessing 23S rRNA A2058G mutant assessed as inhibition of bacterial growth; format: functional, organism-based
[6] = system: Staphylococcus aureus; assay: Antibacterial activity against methicillin-resistant Staphylococcus aureus GRE2272 assessed as inhibition of bacterial growth; format: functional, organism-based
[7] = system: Staphylococcus aureus; assay: Antibacterial activity against wild type Staphylococcus aureus assessed as inhibition of bacterial growth; format: functional, organism-based
[8] = system: Escherichia coli; assay: Antibacterial activity against Escherichia coli Rosetta(DE3) containing rare tRNA genes and chloramphenicol resistant gene in pLysS plasmid assessed as inhibition of bacterial growth; format: functional, organism-based; in short: as §1
[9] = system: Staphylococcus aureus; assay: Antibacterial activity against methicillin-resistant Staphylococcus aureus GRE2691 assessed as inhibition of bacterial growth; format: functional, organism-based
[10] = system: Escherichia coli; assay: Antibacterial activity against wild type Escherichia coli K-12 assessed as inhibition of bacterial growth at antibacterial IC50 level in presence of 10 times IC50 levels of putrescine; format: functional, organism-based
In short: (§2)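 Cells started at A560 0.020 in M9 medium with drug at its own growth IC50, alone or with putrescine, spermidine or spermine at 10×IC50. Cultures run until the drug-free control reached A560 0.800. Growth given as percent of control optical density. At least three experiments, two replicates each, mean±SD, p<0.05.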

[11] = system: Staphylococcus aureus; assay: Antibacterial activity against wild type Staphylococcus aureus assessed as inhibition of bacterial growth at antibacterial IC50 level in presence of 10 times IC50 levels of putrescine; format: functional, organism-based; in short: as §2
[12] = system: Escherichia coli; assay: Antibacterial activity against wild type Escherichia coli K-12 assessed as inhibition of bacterial growth at antibacterial IC50 level in presence of 10 times IC50 levels of spermidine; format: functional, organism-based; in short: as §2
[13] = system: Staphylococcus aureus; assay: Antibacterial activity against wild type Staphylococcus aureus assessed as inhibition of bacterial growth at antibacterial IC50 level in presence of 10 times IC50 levels of spermidine; format: functional, organism-based; in short: as §2
[14] = system: Escherichia coli; assay: Antibacterial activity against wild type Escherichia coli K-12 assessed as inhibition of bacterial growth at antibacterial IC50 level in presence of 10 times IC50 levels of spermine; format: functional, organism-based; in short: as §2
[15] = system: Staphylococcus aureus; assay: Antibacterial activity against wild type Staphylococcus aureus assessed as inhibition of bacterial growth at antibacterial IC50 level in presence of 10 times IC50 levels of spermine; format: functional, organism-based; in short: as §2
[16] = system: Escherichia coli; assay: Potency index, ratio of IC50 against wild type Escherichia coli K-12 to IC50 against Escherichia coli BL21(DE3) expressing delta-tolC gene; format: functional
[17] = system: Escherichia coli; assay: Ratio of Vmax to Km for Escherichia coli chloramphenicol acetyltransferase assessed as coenzyme A formation using acetyl coenzyme A at 0.154 mM
[18] = system: Escherichia coli; assay: Activity of Escherichia coli chloramphenicol acetyltransferase assessed as coenzyme A formation using acetyl coenzyme A at 0.154 mM
[19] = Inhibition of Escherichia coli K-12 70S ribosome poly(U)-programmed ribosome (complex C) bearing tRNAPhe at E-site and Ac[3H]Phe-tRNA at P-site assessed as reduction in peptide bond formation using puromycin(S) substrate
[20] = system: Escherichia coli K-12; assay: Drug metabolism in Escherichia coli K-12 assessed as N8,N8-dibenzylspermidine formation at 35.5 uM by RP-HPLC method; format: ADME, organism-based; conditions: escherichia coli k-12, in vivo
In short: (§3)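 Washed cells homogenized in 0.6 M HClO4 and centrifuged. Supernatant checked by RP-HPLC for released N8,N8-dibenzylspermidine.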

[21] = system: Escherichia coli; assay: Reduction in spermidine content in Escherichia coli K-12 at 35.5 uM by UV and mass spectrometry (reference value: 1.63 +/- 0.5 umol/g w.w); format: functional
[22] = system: Escherichia coli; assay: Reduction in putrescine content in Escherichia coli K-12 at 35.5 uM after 3 hrs by UV and mass spectrometry; format: functional; conditions: K-12, 3 h
[23] = system: Escherichia coli; assay: Reduction in putrescine content in Escherichia coli K-12 at 35.5 uM by UV and mass spectrometry (reference value: 7.6 +/- 1.2 umol/g w.w); format: functional
[24] = system: Escherichia coli; assay: Reduction in protein content in Escherichia coli K-12 at 35.5 uM (reference value: 57 +/- 6.35 mg/g w.w); format: functional
[25] = system: Escherichia coli K-12; assay: Drug level in Escherichia coli K-12 at 35.5 uM by RP-HPLC method; format: ADME, organism-based; conditions: in vivo
[26] = system: Escherichia coli; assay: Reduction in spermidine content in Escherichia coli K-12 at 35.5 uM after 3 hrs by UV and mass spectrometry; format: functional; conditions: K-12, 3 h
[27] = system: Escherichia coli; assay: Reduction in protein content in Escherichia coli K-12 at 9.4 uM (reference value: 57 +/- 6.35 mg/g w.w); format: functional
[28] = system: Escherichia coli; assay: Reduction in putrescine content in Escherichia coli K-12 at 9.4 uM after 3 hrs by UV and mass spectrometry; format: functional; conditions: K-12, 3 h
[29] = system: Escherichia coli; assay: Reduction in putrescine content in Escherichia coli K-12 at 9.4 uM by UV and mass spectrometry (reference value: 7.6 +/- 1.2 umol/g w.w); format: functional
[30] = system: Escherichia coli; assay: Reduction in spermidine content in Escherichia coli K-12 at 9.4 uM by UV and mass spectrometry (reference value: 1.63 +/- 0.5 umol/g w.w); format: functional
[31] = system: Escherichia coli; assay: Reduction in spermidine content in Escherichia coli K-12 at 9.4 uM after 3 hrs by UV and mass spectrometry; format: functional; conditions: K-12, 3 h
[32] = system: Escherichia coli K-12; assay: Drug metabolism in Escherichia coli K-12 assessed as N8,N8-dibenzylspermidine formation at 9.4 uM by RP-HPLC method; format: ADME, organism-based; conditions: escherichia coli k-12, in vivo; in short: as §3
[33] = system: Escherichia coli K-12; assay: Drug level in Escherichia coli K-12 at 9.4 uM by RP-HPLC method; format: ADME, organism-based; conditions: in vivo

| Structure (SMILES) | IC50 [1] [µM] | IC50 [2] [µM] | IC50 [3] [µM] | IC50 [4] [µM] | IC50 [5] [µM] | IC50 [6] [µM] | IC50 [7] [µM] | IC50 [8] [µM] | IC50 [9] [µM] | growth inhibition (GI) [10] | growth inhibition (GI) [11] | growth inhibition (GI) [12] | growth inhibition (GI) [13] | growth inhibition (GI) [14] | growth inhibition (GI) [15] | Vmax/Km [17] [min⁻¹] | Km [18] [µM] | Vmax [18] [µM/min] | other results |
| --- | --- | --- | --- | --- | --- | --- | --- | --- | --- | --- | --- | --- | --- | --- | --- | --- | --- | --- | --- |
| NCCCNCCCCNCCCNC(=O)CCC(=O)N[C@H](CO)[C@H](O)c1ccc([N+](=O)[O-])cc1 [listing 1 of 2 here] | > 100 | > 100 | > 100 | > 200 | > 100 | > 200 | 45.3 | > 200 | > 200 | – | – | – | – | – | – | – | – | – | – |
| NCCCNCCCCNCCCNC(=O)CCC(=O)N[C@H](CO)[C@H](O)c1ccc([N+](=O)[O-])cc1 [listing 2 of 2 here] | – | – | – | – | – | – | – | – | – | inactive | inactive | inactive | inactive | inactive | inactive | – | – | – | – |
| O=C(N[C@H](CO)[C@H](O)c1ccc([N+](=O)[O-])cc1)C(Cl)Cl [CHLORAMPHENICOL] | 24.7 | 2 | 6.2 | 6 | 15.5 | 8 | 3.1 | 110 | 14.5 | Active | Active | Active | Active | Active | Active | 0.139 | 59.3 | 8.23 | Ratio IC50 [16]: 3; Ki [19]: 0.88 µM |
| NCCCN(CCCCN(Cc1ccccc1)Cc1ccccc1)C(=O)CCC(=O)N[C@H](CO)[C@H](O)c1ccc([N+](=O)[O-])cc1 [listing 1 of 2 here] | – | – | – | – | – | – | – | – | – | inactive | inactive | inactive | inactive | inactive | inactive | 0.041 | 37.7 | 1.54 | – |
| NCCCCN(CCCN)C(=O)CCC(=O)N[C@H](CO)[C@H](O)c1ccc([N+](=O)[O-])cc1 | – | – | – | – | – | – | – | – | – | inactive | inactive | inactive | inactive | inactive | inactive | – | – | – | – |
| O=C(CCC(=O)N[C@H](CO)[C@H](O)c1ccc([N+](=O)[O-])cc1)NCCCNCCCCN(Cc1ccccc1)Cc1ccccc1 | 37.1 | 33.4 | 35.5 | > 100 | 32.3 | > 100 | 13.7 | 42.5 | > 200 | inactive | inactive | inactive | inactive | inactive | inactive | 0.085 | 53.5 | 4.56 | Drug metabolism [20]: metabolite_notdetected; Activity [21]: 0.35 µmol/g; inhibition at 35.5 µM [22]: 90%; Activity [23]: 0.46 µmol/g; Activity [24]: 21.8 mg/g; Drug uptake [25]: 3.96 µM; Ki [19]: 0.6 µM; inhibition at 35.5 µM [26]: 95% |
| NCCCN(CCCCN(Cc1ccccc1)Cc1ccccc1)C(=O)CCC(=O)N[C@H](CO)[C@H](O)c1ccc([N+](=O)[O-])cc1 [listing 2 of 2 here] | 9.4 | 9 | 9.4 | 9 | 9.4 | 7 | 4.7 | 19 | 10 | – | – | – | – | – | – | – | – | – | Activity [27]: 13.1 mg/g; inhibition at 9.4 µM [28]: 75%; Activity [29]: 1.14 µmol/g; Activity [30]: 0.47 µmol/g; inhibition at 9.4 µM [31]: 80%; Drug metabolism [32]: metabolite_notdetected; Drug uptake [33]: 1.06 µM |
